According to ChEMBL document CHEMBL4308848, “Molecular Basis for the N-Terminal Bromodomain-and-Extra-Terminal-Family Selectivity of a Dual Kinase-Bromodomain Inhibitor” (J Med Chem, 2018):
Active and inactive are the calls of the source. The calls are words filed in the database; no cut-off is given here.

Legend:
[1] = biological target: T1, Bromodomain-containing protein 3 (Homo sapiens, UniProt Q15059); assay: Inhibition of BRD3 N-terminal bromodomain 1 (unknown origin) expressed in Escherichia coli Bl21(DE3) by alpha-screen assay
[2] = biological target: T2, Bromodomain-containing protein 4 (Homo sapiens, UniProt O60885); assay: Inhibition of BRD4 C-terminal bromodomain 2 (unknown origin) expressed in Escherichia coli Bl21(DE3) by alpha-screen assay
[3] = biological target: T3, Bromodomain testis-specific protein (Homo sapiens, UniProt Q58F21); assay: Inhibition of BRDT N-terminal bromodomain 1 (unknown origin) expressed in Escherichia coli Bl21(DE3) by alpha-screen assay
[4] = biological target: T1, Bromodomain-containing protein 3; assay: Inhibition of BRD3 C-terminal bromodomain 2 (unknown origin) expressed in Escherichia coli Bl21(DE3) by alpha-screen assay
[5] = biological target: T4, Bromodomain-containing protein 2 (Homo sapiens, UniProt P25440); assay: Inhibition of BRD2 C-terminal bromodomain 2 (unknown origin) expressed in Escherichia coli Bl21(DE3) by alpha-screen assay
[6] = biological target: T4, Bromodomain-containing protein 2; assay: Inhibition of BRD2 N-terminal bromodomain 1 (unknown origin) expressed in Escherichia coli Bl21(DE3) by alpha-screen assay
[7] = biological target: T1, Bromodomain-containing protein 3; assay: Inhibition of human 6x-His-tagged BRD3 bromodomain 2 expressed in Escherichia coli
[8] = biological target: T4, Bromodomain-containing protein 2; assay: Inhibition of human 6x-His-tagged BRD2 bromodomain 2 expressed in Escherichia coli
[9] = biological target: Mitogen-activated protein kinase 14 (Homo sapiens) (UniProt Q16539); assay: Inhibition of p38alpha in human MM1S cells assessed as reduction in MSK1 phosphorylation at T581 up to 10 uM by Western blot analysis; format: cell-based
[10] = biological target: T2, Bromodomain-containing protein 4; assay: Inhibition of BRD4 N-terminal bromodomain 1 (unknown origin) expressed in Escherichia coli Bl21(DE3) by alpha-screen assay
[11] = biological target: T2, Bromodomain-containing protein 4; assay: Inhibition of BRD4 bromodomain 1 in human A549 cells assessed as reduction in TNFalpha-induced NFkappaB transcription at 1 to 25 uM after 8 hrs by bright-glo luciferase reporter gene assay relative to control; format: cell-based
Method in brief: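 A549-NF-κB-luc cells (DMEM, 10% FBS, hygromycin) were dosed with serial compound dilutions at 0.5% final DMSO. TNF-α (15 ng/mL final) was added 30 min after dosing. Bright-Glo luciferase luminescence was read 8 h later. Activity is expressed as percent NF-κB activity, as means ± SEM of three biological experiments, each with three technical replicates.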

A549 [12] = assay: Cytotoxicity against human A549 cells assessed as reduction in cell viability at 10 to 25 uM after 8 hrs by Alamar blue assay; format: cell-based; settings: a549, 8 h
Method in brief: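 Viability of A549-NF-κB-luc cells was measured by Alamar Blue colorimetric staining, run in parallel with the luciferase reporter. Cells were dosed with serial compound dilutions at 0.5% final DMSO, TNF-α (15 ng/mL) was added 30 min after dosing, and the read was at 8 h.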

[13] = biological target: Mitogen-activated protein kinase 14 (Homo sapiens) (UniProt Q16539); assay: Inhibition of p38alpha in human MM1S cells assessed as reduction in MSK1 phosphorylation at T581 at 0.1 to 30 uM by Western blot analysis; format: cell-based
[14] = biological target: T3, Bromodomain testis-specific protein
[15] = biological target: T2, Bromodomain-containing protein 4; assay: Binding affinity to BRD4 bromodomain 1 (unknown origin) expressed in Escherichia coli Bl21(DE3) by isothermal-titration calorimetry
[16] = biological target: T3, Bromodomain testis-specific protein; remark: listed apart in the source
[17] = biological target: T2, Bromodomain-containing protein 4; assay: Inhibition of BRD4 bromodomain 1 in human MM1S cells assessed as reduction in c-myc levels at 0.1 to 30 uM by Western blot analysis; format: cell-based
Method in brief: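 MM.1S cells in RPMI-1640/10% FBS were seeded at 10^6 per well and exposed for 6 h to 0.1–30 μM compound. Lysates were run on 12.5% SDS-PAGE and blotted for c-Myc, with GAPDH as loading control. Detection by HRP secondary and ECL on X-ray film.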

[18] = biological target: T3, Bromodomain testis-specific protein; assay: Displacement of BI-BODIPY from BRDT C-terminal bromodomain 2 (unknown origin) expressed in Escherichia coli Bl21(DE3) by fluorescence polarization assay
Method in brief: (§1)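 Fluorescence anisotropy in 50 mM HEPES, 100 mM NaCl, 4 mM CHAPS pH 7.4, with 15 nM BI-BODIPY tracer and bromodomain set at 80% tracer bound. […] Percent bound was determined where displacement was incomplete.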

[19] = biological target: T2, Bromodomain-containing protein 4
[20] = biological target: T2, Bromodomain-containing protein 4; assay: Displacement of BI-BODIPY from BRD4 C-terminal bromodomain 2 (unknown origin) expressed in Escherichia coli Bl21(DE3) by fluorescence polarization assay; method in brief: as §1
A549 [21] = assay: Cytotoxicity against human A549 cells assessed as reduction in cell viability at 0.5 to 50 uM after 8 hrs by Alamar blue assay; format: cell-based; settings: a549, 8 h
Method in brief: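 A549-NF-κB-luc cells in DMEM/10% FBS with hygromycin were dosed with serially diluted compound at 0.5% final DMSO. TNF-α (15 ng/mL final) was added 30 min after dosing, and viability was read by Alamar Blue in parallel with the 8 h luciferase read. Three biological × three technical replicates.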

[22] = biological target: T2, Bromodomain-containing protein 4; settings: A549, 1 uM
[23] = biological target: T2, Bromodomain-containing protein 4; settings: A549, 10 uM
[24] = biological target: T3, Bromodomain testis-specific protein; assay: Inhibition of human BRDT bromodomain 1 expressed in HEK293 cells at 10 uM relative to control; format: cell-based
[25] = biological target: Histone acetyltransferase p300 (Homo sapiens) (UniProt Q09472); assay: Inhibition of human P300 (1040 to 1161 residues) expressed in bacterial expression system at 10 uM relative to control
[26] = biological target: Histone acetyltransferase KAT2B (Homo sapiens) (UniProt Q92831); assay: Inhibition of human PCAF (715 to 831 residues) expressed in bacterial expression system at 10 uM relative to control
[27] = biological target: SWI/SNF-related matrix-associated actin-dependent regulator of chromatin subfamily A member 4 (Homo sapiens) (UniProt P51532); assay: Inhibition of human SMARCA4 expressed in HEK293 cells at 10 uM relative to control; format: cell-based
[28] = biological target: T3, Bromodomain testis-specific protein; assay: Binding affinity to human BRDT bromodomain 1 (unknown origin) expressed in Escherichia coli Bl21(DE3) at 12.5 to 100 uM by protein-observed fluorine NMR method
Method in brief: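 5-Fluorotryptophan-labeled bromodomain expressed in E. coli Bl21(DE3)+pRARE in defined medium with 5-fluoroindole, induced with 1 mM IPTG at 20 °C, Ni-purified. 19F NMR with 40−50 μM protein in 50 mM TRIS, 100 mM NaCl, 5% D2O pH 7.4, 0.05% DMSO, across varying ligand concentrations. Referenced to trifluoroacetate; 0.7 s relaxation delay, 90° flip.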

[29] = biological target: SWI/SNF-related matrix-associated actin-dependent regulator of chromatin subfamily A member 2 (Homo sapiens) (UniProt P51531); assay: Inhibition of human SMARCA2 (1377 to 1486 residues) (unknown origin) expressed in bacterial expression system at 10 uM relative to control
SWI/SNF-related matrix-associated actin-dependent regulator of chromatin subfamily A member 2 (Homo sapiens), sequence (P51531 whole entry, the tested form may be a part): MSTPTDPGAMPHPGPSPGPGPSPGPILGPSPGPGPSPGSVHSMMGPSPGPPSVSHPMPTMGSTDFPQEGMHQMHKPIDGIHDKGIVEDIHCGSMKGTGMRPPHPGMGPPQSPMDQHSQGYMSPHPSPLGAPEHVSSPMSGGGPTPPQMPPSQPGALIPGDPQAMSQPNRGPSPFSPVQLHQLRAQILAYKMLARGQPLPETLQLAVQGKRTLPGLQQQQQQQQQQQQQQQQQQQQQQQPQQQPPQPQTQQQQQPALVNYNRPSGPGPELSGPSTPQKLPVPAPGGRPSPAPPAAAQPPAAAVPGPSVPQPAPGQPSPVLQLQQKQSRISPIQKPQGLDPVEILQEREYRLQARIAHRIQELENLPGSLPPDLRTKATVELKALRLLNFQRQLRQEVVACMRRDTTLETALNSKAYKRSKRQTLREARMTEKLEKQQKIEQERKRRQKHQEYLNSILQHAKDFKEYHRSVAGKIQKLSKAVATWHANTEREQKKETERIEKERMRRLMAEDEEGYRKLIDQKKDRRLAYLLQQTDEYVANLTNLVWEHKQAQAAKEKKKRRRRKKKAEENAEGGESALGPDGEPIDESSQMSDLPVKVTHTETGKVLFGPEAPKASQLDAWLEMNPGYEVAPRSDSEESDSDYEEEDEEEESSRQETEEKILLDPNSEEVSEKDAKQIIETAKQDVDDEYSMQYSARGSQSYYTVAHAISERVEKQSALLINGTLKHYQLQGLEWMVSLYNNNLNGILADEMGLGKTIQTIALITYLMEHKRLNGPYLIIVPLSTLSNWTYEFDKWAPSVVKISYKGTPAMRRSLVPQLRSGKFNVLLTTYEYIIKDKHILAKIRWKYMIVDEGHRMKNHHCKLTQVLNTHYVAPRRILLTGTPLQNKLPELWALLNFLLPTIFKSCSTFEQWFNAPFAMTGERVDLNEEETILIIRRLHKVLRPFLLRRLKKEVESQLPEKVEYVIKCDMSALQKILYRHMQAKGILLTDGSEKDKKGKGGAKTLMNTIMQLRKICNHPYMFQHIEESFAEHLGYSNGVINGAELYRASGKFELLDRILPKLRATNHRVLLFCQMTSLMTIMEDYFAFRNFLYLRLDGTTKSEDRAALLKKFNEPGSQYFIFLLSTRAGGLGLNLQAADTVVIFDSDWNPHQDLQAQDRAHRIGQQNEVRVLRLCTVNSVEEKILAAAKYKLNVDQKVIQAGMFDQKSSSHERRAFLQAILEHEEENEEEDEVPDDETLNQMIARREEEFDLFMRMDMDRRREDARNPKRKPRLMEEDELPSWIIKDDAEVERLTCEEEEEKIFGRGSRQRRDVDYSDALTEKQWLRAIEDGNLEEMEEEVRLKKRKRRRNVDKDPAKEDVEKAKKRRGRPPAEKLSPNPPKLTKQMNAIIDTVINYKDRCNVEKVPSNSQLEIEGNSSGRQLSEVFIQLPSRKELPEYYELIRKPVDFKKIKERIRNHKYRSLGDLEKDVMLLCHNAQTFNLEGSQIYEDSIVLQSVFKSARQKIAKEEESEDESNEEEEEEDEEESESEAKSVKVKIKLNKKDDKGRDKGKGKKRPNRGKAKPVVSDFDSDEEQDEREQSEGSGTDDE

T4 sequence (P25440 whole entry): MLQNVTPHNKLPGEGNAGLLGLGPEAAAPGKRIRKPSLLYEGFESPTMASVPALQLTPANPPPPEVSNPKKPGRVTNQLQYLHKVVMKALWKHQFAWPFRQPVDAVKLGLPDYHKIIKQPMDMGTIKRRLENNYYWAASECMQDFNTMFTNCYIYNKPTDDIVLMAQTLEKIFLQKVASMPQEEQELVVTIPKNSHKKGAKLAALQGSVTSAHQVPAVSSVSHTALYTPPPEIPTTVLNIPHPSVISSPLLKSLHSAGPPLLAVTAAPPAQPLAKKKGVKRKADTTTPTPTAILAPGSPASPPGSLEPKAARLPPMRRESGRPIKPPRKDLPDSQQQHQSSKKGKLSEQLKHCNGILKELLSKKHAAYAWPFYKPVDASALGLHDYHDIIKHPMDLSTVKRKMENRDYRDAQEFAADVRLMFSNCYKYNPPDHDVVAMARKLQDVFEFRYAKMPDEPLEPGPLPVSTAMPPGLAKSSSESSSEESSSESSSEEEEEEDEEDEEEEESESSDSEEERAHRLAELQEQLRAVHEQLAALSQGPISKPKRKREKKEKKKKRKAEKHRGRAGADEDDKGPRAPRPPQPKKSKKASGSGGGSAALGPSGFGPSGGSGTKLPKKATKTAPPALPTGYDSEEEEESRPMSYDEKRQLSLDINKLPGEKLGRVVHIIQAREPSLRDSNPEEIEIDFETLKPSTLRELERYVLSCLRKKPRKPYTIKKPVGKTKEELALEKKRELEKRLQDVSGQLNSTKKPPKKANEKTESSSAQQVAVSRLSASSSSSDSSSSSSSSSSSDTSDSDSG
T1 sequence (Q15059 whole entry): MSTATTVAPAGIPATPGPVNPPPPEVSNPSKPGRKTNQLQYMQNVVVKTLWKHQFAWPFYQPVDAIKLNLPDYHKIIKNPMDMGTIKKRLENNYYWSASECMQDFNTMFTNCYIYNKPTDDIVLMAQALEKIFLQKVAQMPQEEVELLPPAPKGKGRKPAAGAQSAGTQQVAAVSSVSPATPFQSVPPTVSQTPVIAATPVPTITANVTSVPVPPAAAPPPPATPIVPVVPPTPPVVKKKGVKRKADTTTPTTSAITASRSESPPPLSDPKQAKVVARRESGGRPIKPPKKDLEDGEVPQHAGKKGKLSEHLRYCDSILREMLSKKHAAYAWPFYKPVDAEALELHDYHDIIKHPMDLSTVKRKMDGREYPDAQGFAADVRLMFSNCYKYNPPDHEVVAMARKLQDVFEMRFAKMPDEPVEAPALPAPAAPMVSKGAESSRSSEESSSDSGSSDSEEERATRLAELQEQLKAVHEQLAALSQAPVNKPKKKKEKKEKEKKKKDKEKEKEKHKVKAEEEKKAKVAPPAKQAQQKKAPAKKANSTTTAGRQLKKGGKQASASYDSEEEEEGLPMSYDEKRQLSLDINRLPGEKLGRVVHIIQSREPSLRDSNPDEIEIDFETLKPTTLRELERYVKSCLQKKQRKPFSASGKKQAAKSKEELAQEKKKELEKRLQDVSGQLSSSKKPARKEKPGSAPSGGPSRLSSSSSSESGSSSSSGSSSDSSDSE
Mitogen-activated protein kinase 14 (Homo sapiens), sequence (Q16539 whole entry): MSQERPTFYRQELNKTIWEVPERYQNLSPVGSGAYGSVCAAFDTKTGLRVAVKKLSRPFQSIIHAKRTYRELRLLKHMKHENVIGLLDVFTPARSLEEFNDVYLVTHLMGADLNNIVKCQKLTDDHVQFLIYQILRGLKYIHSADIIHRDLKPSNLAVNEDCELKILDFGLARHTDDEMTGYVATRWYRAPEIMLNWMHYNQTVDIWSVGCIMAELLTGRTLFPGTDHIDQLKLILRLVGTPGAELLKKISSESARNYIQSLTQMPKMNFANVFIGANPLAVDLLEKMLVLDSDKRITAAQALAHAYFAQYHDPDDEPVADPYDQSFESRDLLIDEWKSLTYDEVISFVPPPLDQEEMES
Histone acetyltransferase KAT2B (Homo sapiens), sequence (Q92831 whole entry, looked up, the tested form may be a part): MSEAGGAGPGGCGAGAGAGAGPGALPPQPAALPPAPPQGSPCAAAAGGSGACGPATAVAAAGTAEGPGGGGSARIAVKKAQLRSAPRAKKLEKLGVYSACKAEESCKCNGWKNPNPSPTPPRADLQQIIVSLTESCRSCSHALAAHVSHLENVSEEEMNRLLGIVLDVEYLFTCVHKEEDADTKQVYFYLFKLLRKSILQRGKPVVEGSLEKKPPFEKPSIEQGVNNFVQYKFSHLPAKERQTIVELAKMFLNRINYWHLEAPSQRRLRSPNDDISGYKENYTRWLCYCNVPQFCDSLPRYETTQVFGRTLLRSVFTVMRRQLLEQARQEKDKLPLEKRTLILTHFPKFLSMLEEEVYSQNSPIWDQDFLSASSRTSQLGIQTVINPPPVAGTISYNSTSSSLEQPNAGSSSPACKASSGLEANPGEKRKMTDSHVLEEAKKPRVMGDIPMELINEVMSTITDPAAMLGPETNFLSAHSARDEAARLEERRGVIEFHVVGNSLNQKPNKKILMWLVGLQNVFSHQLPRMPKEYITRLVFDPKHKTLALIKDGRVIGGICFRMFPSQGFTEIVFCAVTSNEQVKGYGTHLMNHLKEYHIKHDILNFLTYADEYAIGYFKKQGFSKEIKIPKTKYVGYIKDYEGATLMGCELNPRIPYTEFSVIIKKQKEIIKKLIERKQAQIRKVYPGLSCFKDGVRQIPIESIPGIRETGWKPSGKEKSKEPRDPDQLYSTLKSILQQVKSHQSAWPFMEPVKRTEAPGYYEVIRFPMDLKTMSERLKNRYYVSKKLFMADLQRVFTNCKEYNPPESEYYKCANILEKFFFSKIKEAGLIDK

**Q.** Which IC50 [1] does the source give for `Cc1cc(C)cc(Nc2nccc(-c3c(CO)nnn3C3CCNCC3)n2)c1` here?
**A.** 200 µM

**Q.** And the IC50 [2]?
**A.** 102 µM

**Q.** What about the IC50 [3] of the same compound?
**A.** 110 µM

**Q.** And the IC50 [4]?
**A.** 310 µM

**Q.** And the IC50 [5]?
**A.** 260 µM

**Q.** And the IC50 [6]?
**A.** > 250 µM

**Q.** What does the source list for `CC(=O)NCCCCn1c2c(c3ccccc31)C(=O)NCC2`?
**A.** Kd [7]: > 75 µM; Kd [8]: > 75 µM

**Q.** `Cc1sc2c(c1C)C(c1ccc(Cl)cc1)=N[C@@H](CC(=O)OC(C)(C)C)c1nnc(C)n1-2` was tested. Which inhibition [9] did it give?
**A.** inactive

**Q.** With `Cc1cc(C)cc(Nc2nccc(-c3c(-c4ccc(F)cc4)nnn3C3CCNCC3)n2)c1` as the compound, how does the IC50 [10] read?
**A.** 27 µM

**Q.** What about the IC50 [1] of the same compound?
**A.** 51 µM

**Q.** What about the IC50 [2] of the same compound?
**A.** 75 µM

**Q.** And the IC50 [3]?
**A.** 36 µM

**Q.** And the IC50 [4]?
**A.** 110 µM

**Q.** What about the IC50 [5] of the same compound?
**A.** 30 µM

**Q.** And the IC50 [6]?
**A.** 43 µM

**Q.** With `NC(=O)c1ccc(N(C(N)=O)c2c(F)cccc2F)nc1-c1ccc(F)cc1F` [VX-702] as the compound, how does the inhibition [11] read?
**A.** inactive

**Q.** And the Activity (A549 [12])?
**A.** Non-Toxic

**Q.** `Cc1ccc(Nc2nccc(-c3c(-c4ccc(F)cc4)ncn3C3CCNCC3)n2)cc1C` was tested. Which inhibition [13] did it give?
**A.** Active

**Q.** And the IC50 [14]?
**A.** > 250 µM

**Q.** And the Kd [15]?
**A.** 1.8 µM

**Q.** What about the IC50 [16] of the same compound?
**A.** 4.7 µM

**Q.** What about the inhibition [17] of the same compound?
**A.** Active

**Q.** And the inhibition [18]?
**A.** inactive

**Q.** And the IC50 [19]?
**A.** > 250 µM

**Q.** And the inhibition [20]?
**A.** inactive

**Q.** And the Activity (A549 [21])?
**A.** Non-Toxic

**Q.** `COc1cc(OC)c2c(=O)[nH]c(-c3cc(C)c(OCCO)c(C)c3)nc2c1` was tested. Which inhibition [22] did it give?
**A.** 40%

**Q.** What about the inhibition [23] of the same compound?
**A.** 25%

**Q.** What about the inhibition [20] of the same compound?
**A.** Active

**Q.** What does the source list for `Cc1cc(C)cc(Nc2nccc(-c3c(-c4ccc(F)cc4)ncn3C3CCNCC3)n2)c1`?
**A.** IC50 [14]: > 250 µM; inhibition [24]: 50%; inhibition [25]: 40 to 50%; inhibition [26]: 40 to 50%; IC50 [16]: 3.5 µM; IC50 [1]: 11.2 µM; IC50 [3]: 5.3 µM; inhibition [27]: 40 to 50%; IC50 [4]: > 100 µM; inhibition [18]: inactive; IC50 [5]: 67 µM; Activity [28]: Active; IC50 [6]: 29 µM; inhibition [29]: 40 to 50%; Activity (A549 [21]): Non-Toxic

**Q.** How did the inhibition [11] turn out when `C[S+]([O-])c1ccc(-c2nc(-c3ccc(F)cc3)c(-c3ccncc3)[nH]2)cc1` (configuration not stated) was run?
**A.** inactive

**Q.** Which inhibition [18] does the source give for `CC[C@@H]1C(=O)N(C)c2cnc(Nc3ccc(C(=O)NC4CCN(C)CC4)cc3OC)nc2N1C1CCCC1` here?
**A.** Active

**Q.** How did the IC50 [14] turn out when `Fc1ccc(-c2ncn(C3CCNCC3)c2-c2ccnc(Oc3cc(F)cc(F)c3)n2)cc1` was run?
**A.** > 250 µM

**Q.** What about the IC50 [16] of the same compound?
**A.** > 250 µM

**Q.** `Cc1cc(C)cc(Nc2nccc(-c3c(C)nnn3C3CCNCC3)n2)c1` was tested. Which IC50 [10] did it give?
**A.** 1.3 µM

**Q.** What about the IC50 [1] of the same compound?
**A.** 0.77 µM

**Q.** And the IC50 [2]?
**A.** 0.56 µM

**Q.** And the IC50 [3]?
**A.** 1.6 µM

**Q.** What about the IC50 [4] of the same compound?
**A.** 2.4 µM

**Q.** What about the IC50 [5] of the same compound?
**A.** 12 µM

**Q.** What about the IC50 [6] of the same compound?
**A.** 1.8 µM

**Q.** How did the Activity (A549 [12]) turn out when `C[S+]([O-])c1ccc(-c2nc(-c3ccncc3)c(-c3ccc(F)cc3)[nH]2)cc1` (configuration not stated) [SB-203580] was run?
**A.** Non-Toxic
